From PubChem BioAssay
CHRM4 PAM = CHRM4 positive allosteric modulation | 360,000 tested, 0.4% active | activation, % at 3 µM | CHO-K1 hM4/Gqi5, Fluo-8 calcium fluorescence, ACh EC20; 0% = ACh EC20, 100% = maximal ACh | P08173;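 active means activation above its plate's cutoff, the mean activation of sample wells plus 3 SD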
CHRM4 antagonist = blocks acetylcholine activation of human M4 receptor. P08173. CHO-hM4 cells, ACh EC80, Fluo-8 calcium fluorescence. inhibition, % at 3 µM. 360,000 tested, 0.73% active;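 active means inhibition above its plate's cutoff, the mean inhibition of sample wells plus 3 SD, cut at about 27% in these data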;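 further: 0% = acetylcholine EC80 with DMSO and 100% = DMSO without agonist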
CHRM5 PAM = positive allosteric modulators of human muscarinic M5 receptor. activation, % at 3 µM. CHO-K1 hM5, Fluo-8 calcium, ACh EC20 PAM; 0% = ACh EC20, 100% = ACh EC100. 360,000 tested, 0.3% active. P08912. AID 624038;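 active means activation above the run cutoff, the mean activation of all test compounds plus 3 SD, cut at about 18% in these data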
Target sequence (P08912 whole entry, looked up): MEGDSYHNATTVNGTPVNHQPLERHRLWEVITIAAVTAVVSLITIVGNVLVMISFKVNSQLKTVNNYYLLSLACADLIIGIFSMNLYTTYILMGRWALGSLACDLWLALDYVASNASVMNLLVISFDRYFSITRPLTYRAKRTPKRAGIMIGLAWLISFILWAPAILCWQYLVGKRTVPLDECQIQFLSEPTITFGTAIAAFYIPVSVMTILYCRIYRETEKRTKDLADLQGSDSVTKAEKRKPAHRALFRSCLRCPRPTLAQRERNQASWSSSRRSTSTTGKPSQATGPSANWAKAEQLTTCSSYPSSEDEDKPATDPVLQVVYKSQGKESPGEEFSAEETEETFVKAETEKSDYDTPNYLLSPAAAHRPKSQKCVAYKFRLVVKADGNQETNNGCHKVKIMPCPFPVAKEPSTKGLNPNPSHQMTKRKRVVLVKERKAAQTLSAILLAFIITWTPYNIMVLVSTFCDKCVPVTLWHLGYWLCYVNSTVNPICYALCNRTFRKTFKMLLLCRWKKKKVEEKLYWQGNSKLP
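system = human M5 receptor in CHO-K1 cells | reagent = EC20 acetylcholine as agonist stimulus | compound dosing = single-point, 3 µM nominal | incubation = Fluo-8 loading 80 min at 37 °C plus 30 min room temperature | detection = Fluo-8 calcium dye fluorescence, kinetic read | benchmarks = low control EC20 acetylcholine (0%), high control EC100 acetylcholine (100%)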
CHRM5 antagonist = blocks acetylcholine activation of human M5 receptor; P08912; CHO-hM5 cells, Fluo-8 calcium fluorescence, ACh EC80; inhibition, % at 3 µM; 360,000 tested, 0.59% active; AID 624040;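 active means inhibition above a per-plate cutoff, the mean of that plate's test compounds plus 3 SD, cut at about 27% in these data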;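 further: 0% = acetylcholine EC80 with DMSO and 100% = DMSO without agonist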
M5 ag = agonists of human muscarinic M5 receptor (CHRM5) | P08912 | CHO-K1 hM5 cells, Fluo-8 calcium fluorescence; 0% DMSO wells, 100% maximal acetylcholine response | activation, % at 3 µM | 360,000 tested, 0.19% active;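 active means activation above the run's mean over test compounds plus 3 SD, cut at about 23% in these data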;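 further: signal is peak over basal fluorescence ratio across the kinetic read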
M4 ag = agonists of human muscarinic M4 receptor (CHRM4) | P08173 | CHO-K1 hM4/Gqi5, Fluo-8 calcium fluorescence; vehicle 0%, full acetylcholine response 100% | activation, % at 3 µM | 360,000 tested, 0.14% active | AID 624127;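 active means activation above the run mean over all test wells plus 3 SD, cut at about 32% in these data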;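 further: peak over basal fluorescence ratio per well then scaled between controls; 0% = DMSO wells and 100% = acetylcholine at EC100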
An asterisk follows results filed as active. An excerpt weighted towards active compounds, which were near 1.8% of everything screened.

SMILES	CHRM4 PAM	CHRM4 antagonist	CHRM5 PAM	CHRM5 antagonist	M5 ag	M4 ag
CCCCc1nc2cc(C(=O)NCc3nccn3CC)ccc2o1	-12	32*	-15	5	-10	1
O=C(/C=C/c1c(F)cccc1Cl)c1ccc(O)cc1	-15	39*	-7	11	-5	-1
Brc1ccc(-c2c[n+]3c(n2-c2ccccc2)SCC3)cc1	-16	54*	2	6	-18	0
COc1ccc(-c2nn(-c3ccccc3)cc2C(=O)NC(=S)NNC(=O)c2ccncc2)cc1	-12	8	-9	9	13	33*
Cn1c(N)c(-c2ccccc2)c2ccc([N+](=O)[O-])cc2c1=O	-20	17	-9	16	23	56*
CCOC(=O)Cc1nn(Cc2ccccc2)c(=O)c2ccccc12	-2	0	-1	-8	-2	1
COc1ccc(C(=O)NC2CCc3ccccc32)cc1OC1CCN(C(C)C)CC1 (stereo not given)	5	5	-6	28*	-6	1
COCCNC(=O)C(c1ccc(F)cc1)N(C(=O)CCC(=O)Nc1ccccn1)c1ccc(C)cc1 (stereo not given)	30*	23	13	29*	1	16
O=C(/C=C/c1cccc(Cl)c1)c1ccc([N+](=O)[O-])o1	-5	29*	0	22	11	5
COc1ccc(N(CC(C)C)S(=O)(=O)c2nnc(NC(=O)c3ccco3)s2)cc1	5	-7	1	6	-5	1
CCN(CC)CCn1c(NCc2cccc(OC)c2OC)nc2ccccc21	0	9	-11	31*	-5	0
CCCCC(c1nc2ccccc2[nH]1)n1c(=O)c(-c2ccccc2)nc2cc(C)c(C)cc21 (stereo not given)	21*	-2	-4	11	0	2
O=C(Nc1ccc(Cl)c(Cl)c1)c1cccc(S(=O)(=O)NCc2cccnc2)c1	-11	22	-18	34*	13	23
CC1CN(S(=O)(=O)c2cccc3nsnc23)CC(C)O1 (stereo not given)	-9	27*	5	2	-2	0
CC1(C)Cc2c(c(N3CCOCC3)nc3sc(C(=O)Nc4ccccc4)c(N)c23)CO1	5	-13	3	-7	0	5
CC(=O)Nc1c(O)nc(SCC(=O)N2CCCCC2)[nH]c1=O	23*	-7	5	-3	1	1
CC1CC(C)CN(C(=O)C2CCN(S(=O)(=O)c3ccc4c(c3)CC(C)N4C(=O)C3CC3)CC2)C1 (stereo not given)	0	-2	-10	10	-2	3
O=[N+]([O-])c1cccc(COc2ccc(CN3CCCCC3)cc2)c1	-17	56*	-17	15	-2	5
CN(CC(=O)Nc1ccccc1Cl)C(=O)C1CSC2(C)CCC(=O)N12 (stereo not given)	2	-5	3	9	1	1
OCCC1CN(Cc2c(F)cccc2Cl)CCN1C1CCCCC1 (stereo not given)	-26	5	11	-4	-9	0
Cc1cc(NC(=O)CN2C(=O)NC(C)(c3ccc(OC(F)F)cc3)C2=O)no1 (stereo not given)	10	6	2	7	19	10
CCOC(=O)C1CCCN(C(=O)c2cccc3ccccc23)C1 (stereo not given)	-6	14	-2	8	-1	0
O=C1CC(c2ccccc2)CC2=C1C1(CCCC1)N=C(Nc1nc3ccccc3o1)N2 (stereo not given)	-3	-1	-1	5	1	0
CCOC(=O)C1=CC[C@@H](c2cccc(Br)c2)N(S(=O)(=O)c2ccc(F)cc2)[C@H]1c1cccc(Cl)c1	-10	14	-3	2	0	2
Cc1ccccc1NC(=O)CCC(=O)N/N=C/c1ccc(F)cc1	25*	-15	5	4	-3	4
SMILES	CHRM4 PAM	CHRM4 antagonist	CHRM5 PAM	CHRM5 antagonist	M5 ag	M4 ag
CCCCc1ccc(/C=C2/C(=O)ON=C2c2ccccc2)s1	27*	-8	11	-10	0	2
CCc1nc(N)nc(N)c1-c1ccc(Cl)c(N=[N+]=[N-])c1	-6	5	-11	0	-9	3
COc1ccc2c(c1)OC[C@H]1[C@H]2N2C(=O)c3cc(C)ccc3NC(=O)[C@@]2(C)[C@H]1c1ccccc1	-10	23	0	-3	3	0
C(=C\c1ccccc1)/CN1CCN(C(c2cccc3ccccc23)c2nnnn2Cc2ccccc2)CC1 (stereo not given)	-11	6	-22	38*	-3	2
COC(=O)C[C@H]1C=C[C@@H](NC(=O)C2CC2)[C@@H](CO)O1	2	-2	20*	-8	1	0
COC(=O)[C@@]12C[C@@H](CC(=O)N3CCOCC3)C(=O)N(Cc3ccco3)C1=CCC(C)(C)C2	6	3	5	3	2	1
O=S1(=O)N[C@H](Cc2ccccc2)COc2cc(N3CC[C@H](O)C3)ccc21	12	-3	2	1	2	2
O=C(NC(NNc1ccc([N+](=O)[O-])cc1)(C(F)(F)F)C(F)(F)F)c1ccccc1Cl	-11	6	-12	10	0	4
CCSc1nnc(NC(=O)NC(C)(C(F)(F)F)C(F)(F)F)s1	-6	5	-11	14	2	10
NS(=O)(=O)c1ccc(NC(=O)C2C3C=CC(C3)C2C(=O)O)cc1 (stereo not given)	10	-6	18*	-10	4	1
Fc1ccc2nc(C3CCCCN3Cc3nc(CC4CC4)no3)[nH]c2c1 (stereo not given)	9	-7	27*	9	3	6
COc1ccc(C(=O)N2CCCC(Nc3ccc(C)c(C)c3)C2)cc1 (stereo not given)	1	1	0	0	-1	1
O=S1(=O)CC(N2CCC(c3ccccc3)CC2)CN1Cc1ccc(F)cc1 (stereo not given)	3	4	1	5	1	3
CC1=C/C(=N\OS(=O)(=O)c2ccccc2)C(C(C)C)=CC1=O	-9	18	-9	79*	27*	1
CC1(c2ccc(OC(F)F)cc2)NC(=O)N(CC(=O)Nc2ccc(Cl)cc2F)C1=O (stereo not given)	-3	3	4	3	30*	31
CCC(=O)N1CCCc2cc(S(=O)(=O)N3CCN(c4ncccn4)CC3)ccc21	4	-14	-3	1	1	2
C#CCN(C[C@H]1[C@H](OC(=O)NCC2CCCCC2)[C@H](OC(=O)NCC2CCCCC2)C[C@@H](C(=O)OC)[C@H]1C(=O)OC)S(=O)(=O)c1ccc(C)cc1	-4	-5	1	-5	1	0
Fc1ccccc1COc1cccc(/C=N/n2cnnc2)c1	0	10	4	0	-2	0
N#Cc1ccccc1NC(=O)COc1ccc2c(c1)OCO2	4	4	7	-1	1	1
CCN(CC)c1ccc(/C=C(\C#N)C(N)=O)cc1	-3	-5	1	0	-4	2
